Measured values reported in PMC4109633 (Drug Design, Development and Therapy, 2014).
Marks after values point to notes of the source that are not given here.

Tests used:
Type in all cases: cell-based
[1] = test system: Salmonella typhimurium TA1535; test: Antimutagenicity assay against sodium azide; settings: for NaN3 mutagenicity (revertant colonies/plate; mean ± SEM): NaN3 2 μg/plate, spontaneous 29.3±5.3
Method in brief: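 TA1535 was exposed to test compound at 10 or 20 µM with NaN₃ (2 µg/plate) in two schemes. In pre-exposure, compound and bacteria were shaken 30 min at 37°C before mutagen was added. In co-exposure, bacteria, mutagen and compound were incubated together 30 min at 37°C. Cells were then plated on minimal glucose agar, and revertants counted at 48 h, in triplicate. Mutant frequency = mutant colonies/viable colonies.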

[2] = test system: Salmonella typhimurium TA1535; test: Cytotoxicity in liquid medium; settings: mean ± SEM
Method in brief: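 TA1535 was grown in broth microdilution with test compound at 25, 50 or 100 µM. Viability was expressed as % of untreated control (mean ± SEM), triplicate.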

[3] = test system: Salmonella typhimurium TA1535; test: Ames Salmonella/microsomal mutagenicity assay; settings: presence of S9 mix, spontaneous 67.0±6.1
[4] = test system: Salmonella typhimurium TA1535; test: Antimutagenicity assay against benzo[a]pyrene with S9 mix; settings: for B[a]P mutagenicity (revertant colonies/plate; mean ± SEM): B[a]P 20 μM + S9 mix, spontaneous 105.0±13.1; for Mutant frequency (benzo[a]pyrene): mutant colonies/viable colonies; for Antimutagenic potential against B[a]P: low concentration investigated
[5] = co-exposure, 20 μM, mutant colonies/viable colonies
[6] = pre-exposure, 10 μM, mutant colonies/viable colonies
[7] = pre-exposure, 20 μM, mutant colonies/viable colonies
[8] = co-exposure, 10 μM, mutant colonies/viable colonies

SMILES | NaN3 mutagenicity (revertant colonies/plate; mean ± SEM) ([1]; co-exposure, 10 μM) [revertant colonies/plate] | NaN3 mutagenicity (revertant colonies/plate; mean ± SEM) ([1]; co-exposure, 20 μM) [revertant colonies/plate] | Mutant frequency (sodium azide) [1, 5] | NaN3 mutagenicity (revertant colonies/plate; mean ± SEM) ([1]; pre-exposure, 10 μM) [revertant colonies/plate] | Mutant frequency (sodium azide) [1, 6] | NaN3 mutagenicity (revertant colonies/plate; mean ± SEM) ([1]; pre-exposure, 20 μM) [revertant colonies/plate] | Mutant frequency (sodium azide) [1, 7] | Viability at fluoroarylbichalcophene concentrations (% of control) ([2]; 25 μM) | Viability at fluoroarylbichalcophene concentrations (% of control) ([2]; 50 μM) | Viability at fluoroarylbichalcophene concentrations (% of control) ([2]; 100 μM) | Fluoroarylbichalcophene mutagenicity (revertant colonies/plate; mean ± SEM) ([3]; 10 μM) [revertant colonies/plate] | Fluoroarylbichalcophene mutagenicity (revertant colonies/plate; mean ± SEM) ([3]; 20 μM) [revertant colonies/plate] | B[a]P mutagenicity (revertant colonies/plate; mean ± SEM) ([4]; co-exposure, 10 μM) [revertant colonies/plate] | Mutant frequency (benzo[a]pyrene) ([4]; co-exposure, 10 μM) | B[a]P mutagenicity (revertant colonies/plate; mean ± SEM) ([4]; co-exposure, 20 μM) [revertant colonies/plate] | Mutant frequency (benzo[a]pyrene) ([4]; co-exposure, 20 μM) | B[a]P mutagenicity (revertant colonies/plate; mean ± SEM) ([4]; pre-exposure, 10 μM) [revertant colonies/plate] | Mutant frequency (benzo[a]pyrene) ([4]; pre-exposure, 10 μM) | B[a]P mutagenicity (revertant colonies/plate; mean ± SEM) ([4]; pre-exposure, 20 μM) [revertant colonies/plate] | Mutant frequency (benzo[a]pyrene) ([4]; pre-exposure, 20 μM) | other results
N#Cc1ccc(-c2ccc(-c3ccco3)o2)c(F)c1 [Compound 4a, 4-(2,2′-Bifuran-5-yl)-3-fluorobenzonitrile] | 75.0±2.3 | 34.3±4.9 | 0.69 | 47.7±6.5 | 0.99 | 26.0±5.5 | 0.52 | 100.0±8.5 % of control | 66.3±5.6 ^a % of control | 45.7±3.5 ^a % of control | 63.3±5.5 | 69.7±7.0 | 270.0±19.0 | 4.08 | 268.0±16.6 | 4.14 | 267.0±11.0 | 4.04 | 267.7±13.0 | 4.14 | –
N#Cc1ccc(-c2ccc(-c3ccco3)o2)cc1F [Compound 4b, 4-(2,2′-Bifuran-5-yl)-2-fluorobenzonitrile] | 35.3±2.8 | 32.7±5.5 | 0.64 | 69.7±8.0 | 1.28 | 48.3±5.0 | 0.95 | 88.3±7.4 % of control | 64.7±6.6 ^a % of control | 29.0±3.1 ^a % of control | 64.3±4.0 | 71.3±4.0 | 193.0±15.7 | 3.00 | 154.7±16.5 | 2.41 | 239.3±10.5 | 3.72 | 238.0±7.6 | 3.70 | Mutant frequency (sodium azide) [1, 8]: 0.65
N#Cc1ccc(-c2ccc(-c3cccs3)o2)c(F)c1 [Compound 4c, 3-Fluoro-4-(5-(thiophen-2-yl)furan-2-yl)benzonitrile] | 44.7±6.0 | 40.0±5.0 | 0.78 | 51.0±6.6 | 0.93 | 53.7±9.3 | – | 104.7±11.6 % of control | 61.0±7.0 ^a % of control | 2.7±0.4 ^a % of control | 65.3±5.4 | 68.7±5.5 | 279.3±19.5 | 4.43 | 269.3±9.0 | 4.41 | 177.0±11.3 | 2.81 | 153.7±7.0 | 2.52 | Mutant frequency (sodium azide) [1, 8]: 0.81; Antimutagenic potential against B[a]P ([4]; co-exposure): no significant activity
N#Cc1ccc(-c2ccc(-c3cccs3)o2)cc1F [Compound 4d, 2-Fluoro-4-(5-(thiophen-2-yl)furan-2-yl)benzonitrile] | 47.7±2.7 | 49.7±6.4 | 0.94 | 36.0±2.7 | 0.69 | 29.7±4.0 | 0.56 | 71.7±5.0 % of control | 59.7±4.7 ^a % of control | 3.0±0.2 ^a % of control | 68.7±6.0 | 67.7±6.1 | 287.7±16.0 | 4.38 | 204.0±5.3 | 3.29 | 271.0±16.5 | 4.12 | 271.0±12.2 | 4.37 | Mutant frequency (sodium azide) [1, 8]: 0.92; Antimutagenic potential against B[a]P ([4]; co-exposure): no significant activity
N#Cc1ccc(-c2ccc(-c3cccs3)s2)cc1F [Compound 4e, 4-(2,2′-Bithiophen-5-yl)-2-fluorobenzonitrile] | 36.7±4.7 | 25.0±5.6 | 0.48 | 24.7±3.5 | 0.44 | 21.7±2.1 | 0.42 | 104.0±9.9 % of control | 64.7±8.1 ^a % of control | 22.3±2.2 ^a % of control | 65.3±6.2 | 66.7±6.7 | 282.3±16.6 | 4.28 | 285.0±18.1 | 4.38 | 241.3±11.0 | 3.66 | 201.0±10.5 | 3.09 | Mutant frequency (sodium azide) [1, 8]: 0.66; Antimutagenic potential against B[a]P ([4]; co-exposure): no significant activity
Cl.N=C(N)c1ccc(-c2ccc(-c3ccco3)o2)c(F)c1 [Compound 5a, 4-(2,2′-Bifuran-5-yl)-3-fluorobenzamidine hydrochloride salt] | 73.3±4.1 | 39.0±8.1 | 0.76 | 57.7±11.0 | – | 22.3±2.1 | 0.44 | 102.3±10.2 % of control | 63.3±9.0 ^a % of control | 32.7±2.7 ^a % of control | 61.0±4.8 | 65.7±5.8 | 102.0±12.1 | – | 98.3±9.5 | 1.65 | 209.7±10.3 | 3.26 | 201.0±11.0 | 3.37 | –
[N-]=[N+]=[N-].[Na+] [NaN3, sodium azide, reference compound] | – | – | – | – | – | – | – | – | – | – | – | – | – | – | – | – | – | – | – | – | Mutant frequency, NaN3 alone ([1]; NaN3 without fluoroarylbichalcophene, mutant colonies/viable colonies): 2.65 (100)
